697 NFkB inh – inhibitors of PMA/ionomycin-induced NF-kB reporter, 697 cells, primary screen, B-cell NF-kB inhibitor project, cell-based, luminescence, uHTS. 697 B-cell NF-kB luciferase reporter, 16 h. inhibition, % at 4 µM. 330,000 compounds, 0.33% hits. AID 435022, 2010; in the data active = inhibition above about 35%
APP transl inh – inhibitors of APP translation via 5'UTR reporter, primary screen, APP 5'UTR luciferase, SH-SY5Y cells; AID 1285, 2008; inhibition, % at 2 µM; SH-SY5Y APP 5'UTR-luciferase reporter, luminescence; 190,000 compounds, 0.82% hits;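 active = inhibition above a set limit, derived from the sample mean plus 3 SD, cut at about 45% in these data; inconclusive = one replicate passes the limit while the other fails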
H9c2 TAG inh – inhibitors of triacylglycerol accumulation, primary screen, cell-based, uHTS, fluorescence, H9c2. H9c2 cells, Nile Red lipid (TAG) fluorescence; cells loaded with 200 µM oleic acid. inhibition, % at 12.5 µM. 230,000 compounds, 0.66% hits;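 active = pattern-corrected inhibition of lipid staining of at least 50% with the nuclear-stain viability signal not falling by more than 50%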
Lipid droplet – inhibitors of hepatocyte lipid droplet formation, primary screen, imaging, high-throughput imaging, BODIPY stain; AML12 mouse hepatocytes, oleate lipid droplets; inhibition, % at 6.5 µM; 240,000 compounds, 0.4% hits; AID 1656, 2009;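 active = lipid droplet intensity inhibited by at least 50%, with more than 500 cells counted; inconclusive = wells with under 300 cells, treated as cytotoxic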
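Test system: AML12 mouse liver cells; schedule: overnight exposure; technique: high-content imaging of BODIPY-stained droplets and DAPI nuclei; read-out: % inhibition of corrected integrated BODIPY droplet signal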
aSyn UTR inh – MLPCN primary screen, SNCA 5' untranslated region. inhibition, % (tested at 7.5 µM). alpha-synuclein 5'UTR reporter, inhibitor activity. 300,000 compounds, 0.82% hits; in the data active = inhibition above about 60%; inconclusive = no clear call, values can overlap the other calls;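 note: H4 neuroglioblastoma cells stably carrying SNCA 5'UTR luciferase fusion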
Jurkat NFkB inh – inhibitors of induced NF-kB luciferase reporter, primary screen, TCR NF-kB activation inhibitor project, cell-based, luminescence, uHTS | 330,000 compounds, 0.53% hits | inhibition, % at 4 µM | AID 435003, 2010 | Jurkat, PMA/ionomycin-induced NF-kB luciferase reporter; in the data active = inhibition above about 50%
Jurkat NFkB conf – PMA/ionomycin-induced NF-kB reporter inhibitors, Jurkat retest, confirmation, T-cell NF-kB inhibitor project, cell-based, luminescence, single concentration. shares compounds with Jurkat NFkB inh. Jurkat NF-kB luciferase, 16 h. inhibition, % at 4 µM. 2,700 compounds, 27% hits;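 active = inhibition reaching about 45% at 4 µM in either replicate, limit read from the data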
697 NFkB conf – PMA/ionomycin-induced NF-kB reporter inhibitors, 697 retest, confirmation, B-cell NF-kB inhibitor project, cell-based, luminescence, single concentration. 2,000 compounds, 35% hits. shares compounds with 697 NFkB inh. AID 449746, 2010. inhibition, % at 4 µM. 697 B-cell NF-kB luciferase, 16 h; in the data active = inhibition mostly above about 28%, no sharp cut-off; inactive = mostly below about 22%
A number is an active result. Shown are actives, neighbours in structure and some others; about 1.9% of the full set was active somewhere.

`C/C(=N\NC(=O)c1ccc(F)cc1)c1ccccn1` gave 697 NFkB inh inactive, Lipid droplet inactive, aSyn UTR inh inactive, Jurkat NFkB inh 100, Jurkat NFkB conf inactive and 697 NFkB conf inactive.
`COc1ccc(OC)c(N2CC(O)=C(c3nc4ccccc4s3)C2=N)c1` gave 697 NFkB inh inactive, APP transl inh inactive, H9c2 TAG inh inactive, aSyn UTR inh inactive and Jurkat NFkB inh inactive.
Screening COc1ccc(O)c(C(=O)CC(=O)c2ccccc2)c1 returned 697 NFkB inh inactive, APP transl inh inactive, aSyn UTR inh inactive, Jurkat NFkB inh inactive, Jurkat NFkB conf inactive and 697 NFkB conf inactive.
For Cc1ccc(NC(=O)c2cnn(-c3ccccc3)c2C)cc1 the results were 697 NFkB inh inactive, Lipid droplet inactive, aSyn UTR inh inactive, Jurkat NFkB inh inactive, Jurkat NFkB conf inactive and 697 NFkB conf inactive.
For COc1cc(/C=N/O)ccc1OCc1ccc(C(=O)O)cc1 the results were 697 NFkB inh 85, APP transl inh 82, H9c2 TAG inh inactive, Lipid droplet inactive, aSyn UTR inh 116, Jurkat NFkB inh 85, Jurkat NFkB conf 67 and 697 NFkB conf 48.
Screening CC1Cc2ccccc2N1S(=O)(=O)c1cccc(C(=O)N2CCN(c3ncccn3)CC2)c1 (stereo unspecified) returned 697 NFkB inh inactive, APP transl inh inactive, H9c2 TAG inh inactive, Lipid droplet inactive, aSyn UTR inh inactive, Jurkat NFkB inh inactive and 697 NFkB conf inactive.
Screening Cc1ccc(-c2noc(-c3ccccc3Br)n2)cc1 returned 697 NFkB inh inactive, APP transl inh inactive, Jurkat NFkB inh inactive, Jurkat NFkB conf inactive and 697 NFkB conf inactive.
Cc1cccc(NC(=O)c2nc[nH]c2C(=O)NCc2ccccc2)c1 was read as 697 NFkB inh inactive, H9c2 TAG inh inactive and Jurkat NFkB inh inactive.
CC(=O)CSc1nc2cc3c(cc2cc1C#N)OCCO3 was read as 697 NFkB inh inactive, APP transl inh inactive, H9c2 TAG inh inactive, Lipid droplet inactive, aSyn UTR inh inactive, Jurkat NFkB inh inactive, Jurkat NFkB conf inactive and 697 NFkB conf inactive.
Screening Cc1ccc2c(c1)COc1c3ccc(C(=O)O)cc3nn1-2 returned 697 NFkB inh 76, H9c2 TAG inh inactive, Lipid droplet inactive, aSyn UTR inh inactive, Jurkat NFkB inh 93, Jurkat NFkB conf 68 and 697 NFkB conf inactive.
Screening O=C(O)CSCC(=O)Nc1ccc(C2CCCCC2)cc1 returned 697 NFkB inh 90, APP transl inh 68, Lipid droplet inconclusive, aSyn UTR inh 108, Jurkat NFkB inh 63, Jurkat NFkB conf 78 and 697 NFkB conf 83.
`COc1cc(/C=N/NC(=O)c2c(-c3c(Cl)cccc3Cl)noc2C)ccc1OCC(N)=O` gave 697 NFkB inh inactive, Lipid droplet inactive, aSyn UTR inh inactive and Jurkat NFkB inh inactive.
`COc1ccc2c(c1OC)C(=O)N(c1cccc(C(F)(F)F)c1)C2` gave 697 NFkB inh inactive, APP transl inh inactive, Lipid droplet inactive, aSyn UTR inh inactive, Jurkat NFkB inh inactive and Jurkat NFkB conf inactive.
C=CCn1c(C(CCCC)CC(O)COCC(C)C)n[nH]c1=S (stereo unspecified) was read as 697 NFkB inh inactive, APP transl inh inactive, Lipid droplet inactive, aSyn UTR inh inactive and Jurkat NFkB inh inactive.
CCCCOc1ccc(C(=O)C(CN2CCOCC2)c2ccccc2)cc1 (stereo unspecified) was read as 697 NFkB inh inactive, APP transl inh inactive, H9c2 TAG inh inactive, Lipid droplet inactive, aSyn UTR inh inactive and Jurkat NFkB inh inactive.
O=C(/C=C/Nc1ccc(F)c(F)c1)c1cccs1 was read as 697 NFkB inh inactive, APP transl inh inactive, Lipid droplet inactive, aSyn UTR inh inactive, Jurkat NFkB inh inactive and Jurkat NFkB conf inactive.
CC(=O)c1c(C)[nH]c(C(=O)OCC(=O)Nc2ccc(C)cc2[N+](=O)[O-])c1C was read as 697 NFkB inh 48, APP transl inh inactive, H9c2 TAG inh inactive, Lipid droplet inactive, aSyn UTR inh inactive, Jurkat NFkB inh 62, Jurkat NFkB conf 69 and 697 NFkB conf inactive.
`CN(C)c1ccc(/C=N/N=C/c2ccccc2O)cc1` gave 697 NFkB inh inactive, APP transl inh inactive, H9c2 TAG inh inactive, Lipid droplet inactive, aSyn UTR inh inactive, Jurkat NFkB inh inactive, Jurkat NFkB conf inactive and 697 NFkB conf inactive.
Screening CCc1ccc(-c2cnc3ccccc3n2)cc1NC(=O)CNC(=O)c1ccccc1 returned 697 NFkB inh inactive, Lipid droplet inactive, aSyn UTR inh inactive, Jurkat NFkB inh inactive, Jurkat NFkB conf inactive and 697 NFkB conf inactive.
O=C(Nc1ccc2c(c1)CCC2)Nc1ccccc1F was read as 697 NFkB inh inactive, H9c2 TAG inh inactive, Lipid droplet inactive, aSyn UTR inh inactive, Jurkat NFkB inh inactive, Jurkat NFkB conf inactive and 697 NFkB conf inactive.
Cc1ccc(C(=O)Nc2ncc(Cc3ccccc3)s2)o1 was read as 697 NFkB inh inactive, APP transl inh inactive, aSyn UTR inh inactive and Jurkat NFkB inh inactive.
Screening C/C(N)=C(/C#N)C(=O)CSc1nnc(-c2ccc3c(c2)OCO3)o1 returned 697 NFkB inh inactive, APP transl inh inactive, Lipid droplet inactive, aSyn UTR inh inconclusive, Jurkat NFkB inh inactive, Jurkat NFkB conf inactive and 697 NFkB conf inactive.
For Cc1cc(C)c2nc(NC(=O)c3ccco3)sc2c1 the results were 697 NFkB inh inactive, Lipid droplet inactive, aSyn UTR inh inactive, Jurkat NFkB inh inactive and 697 NFkB conf inactive.
Cc1ccc(N=Nc2c(N)nn(-c3ccccc3)c2N)cc1 was read as 697 NFkB inh inactive, APP transl inh inactive, H9c2 TAG inh inactive, Lipid droplet inactive, aSyn UTR inh inactive, Jurkat NFkB inh inactive and 697 NFkB conf inactive.
`O=C(c1ccccc1)n1ccc(-c2cnc(-c3ccccc3)s2)n1` gave 697 NFkB inh inactive, APP transl inh inactive, H9c2 TAG inh inactive, Lipid droplet inactive, aSyn UTR inh inactive, Jurkat NFkB inh inactive and Jurkat NFkB conf inactive.
Screening Nc1nc(Cl)nc2c1ncn2C1CC(O)C(CO)O1 (stereo unspecified) returned 697 NFkB inh 65, H9c2 TAG inh inactive, aSyn UTR inh 87, Jurkat NFkB inh 51, Jurkat NFkB conf 50 and 697 NFkB conf 68.
Screening O=C(CCS(=O)(=O)c1ccccc1)Nc1ccc(-c2nc3ccccc3s2)cc1 returned 697 NFkB inh inactive, APP transl inh inactive, H9c2 TAG inh inactive, Lipid droplet inactive, aSyn UTR inh inactive, Jurkat NFkB inh inactive, Jurkat NFkB conf inactive and 697 NFkB conf inactive.
